PMI act hi M6P – human PMI activators, high substrate, primary screen, biochemical, fluorescence intensity, near-saturating mannose 6-phosphate; Mannose-6-phosphate isomerase (Homo sapiens), P34949; coupled PMI enzyme assay, resazurin fluorescence, 20 min; hits give high values; 1 = untreated enzyme, 0 = substrate-free blank; activation factor at 20 µM; 190,000 tested, 0.34% active;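 active = activation factor of 2 or more at 20 µM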
Target sequence (P34949 whole entry, looked up): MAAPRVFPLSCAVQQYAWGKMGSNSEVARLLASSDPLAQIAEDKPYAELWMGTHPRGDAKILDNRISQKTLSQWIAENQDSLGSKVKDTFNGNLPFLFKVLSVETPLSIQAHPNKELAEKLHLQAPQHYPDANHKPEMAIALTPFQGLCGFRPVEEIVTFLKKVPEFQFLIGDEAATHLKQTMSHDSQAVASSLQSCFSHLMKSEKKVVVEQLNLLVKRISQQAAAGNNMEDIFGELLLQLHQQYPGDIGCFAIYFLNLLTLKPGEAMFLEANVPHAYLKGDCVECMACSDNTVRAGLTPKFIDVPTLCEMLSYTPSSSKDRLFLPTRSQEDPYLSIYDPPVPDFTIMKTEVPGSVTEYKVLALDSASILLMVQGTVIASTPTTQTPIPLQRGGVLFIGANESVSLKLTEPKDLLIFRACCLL
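Test system: human phosphomannose isomerase with PGI, G6PDH, diaphorase coupling enzymes / Doses: 20 µM compound, 1% DMSO / Times: enzyme reaction with compound 20 min at room temperature / Measured by: Diaphorase-driven resazurin-to-resorufin fluorescence, excitation 544, emission 590 nm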
WT yeast gro inh – growth inhibition of WT strain, primary screen, mitochondrial fusion inhibitor project, WT and mutant strains, chemical genetic; mitochondrial fusion phenotypic screen; inhibition, % at 10 µM; 190,000 tested, 2.1% active; AID 1362, 2008; in the data active = inhibition above about 58%; tested in S. cerevisiae
PMI activator – activators of human PMI, primary screen, biochemical, fluorescence intensity, near-Km mannose 6-phosphate | purified human PMI, coupled resazurin fluorescence, 20 min; hits give high values; 1 = vehicle control, 0 substrate-free wells | activation factor at 20 µM | 190,000 tested, 0.005% active;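 active = activation factor of 2 or more at 20 µM, relative to plate controls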
L major viab – Leishmania major promastigote growth inhibition, primary screen. Leishmania major promastigotes, resazurin fluorescence viability. inhibition, % at 10 µM. 200,000 tested, 9% active; in the data active = inhibition above about 50%;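 note: promastigotes grown with compound for 44 hours at 28 °C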
Diaphorase act – compounds boosting diaphorase resazurin reduction – biochemical, uHTS, resorufin fluorescence, counter-screen for diaphorase-coupled primary assays, primary screen; AID 1229, 2008; Diaphorase/resazurin coupled assay, 16 min; hits give high values; 1 = vehicle wells, 0 = NADH-free wells; activation factor at 20 µM; 190,000 tested, 0.005% active;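 active = diaphorase activity raised at least twofold by the compound at 20 µM; inactive = activation factor below 2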
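Test system: Clostridium kluyveri diaphorase, purified enzyme; input: enzyme 0.07 U/mL final; buffer or medium: 50 mM HEPES pH 7.4 with 4.542 mM MgCl2, 0.005% Tween 20; also added: 0.114 mM NADH and 0.1 mM resazurin, final amounts; schedule: 16 min enzyme reaction, ambient temperature; technique: fluorescence of resorufin, 544 nm excitation, 590 nm emission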
Of the large screens only hits and unclear results are named; the others gave an inactive call. Hits are enriched below; roughly 10% of the tested compounds scored in any of these assays.

Cc1ccc(SCc2[nH]nc3c2C(C(C)C)C(C#N)=C(N)O3)cc1 (centres undefined)	none
CC1CN(CCCOc2ccccc2[N+](=O)[O-])CC(C)O1 (centres undefined)	L major viab 90
N#Cc1c(NC(=S)NC(=O)c2ccccc2)sc2c1CCCC2	none
CCN(CC)CCNC(=O)Cn1c(-c2ccccn2)nc2ccccc21	WT yeast gro inh 61
CCCCN1C(=O)/C(=C/C=C2\Oc3ccccc3N2CC)SC1=S	none
CCN(Cc1ccncc1)Cc1cn[nH]c1-c1ccc(OC)cc1F	none
N#Cc1ccccc1S(=O)(=O)N1CCN(CC(O)c2ccccc2)CC1 (centres undefined)	none
CCOC(=O)c1c(C)[nH]c(C)c1C(=O)COC(=O)/C=C/c1cccc(C(F)(F)F)c1	WT yeast gro inh 58, L major viab 59
CCN(CC)c1ccc(NC(=O)CN2CCN(c3ccc(F)cc3)CC2)cc1	L major viab 71.7 (no result: WT yeast gro inh)
Cc1cc(NC(=NC2CC2)c2ccccc2F)n(-c2ccccc2)n1	none
CCC1(CC)NC(=O)N(CC(=O)OCC(=O)Nc2ccc(F)c(F)c2F)C1=O	none
CCOc1ccccc1Nc1nc2ccccc2n1C(C)C	L major viab 83
Cc1ccc(S(=O)(=O)c2c(C)nn(-c3ccccc3)c2OC(=O)c2ccco2)cc1	none
CCOc1cc(NC(=S)Nc2ccccc2)c(OCC)cc1NC(=O)c1ccccc1	L major viab 88
CCCC(O)(CCN1CCCCC1)c1ccc(OCC)cc1 (centres undefined)	L major viab 77.5
CC1CC(C)CN(CCCCOc2ccc([N+](=O)[O-])cc2)C1 (centres undefined)	L major viab 95
CCNC(=S)N(Cc1ccccc1)Cc1nc2ccccc2c(=O)[nH]1	none
COC(=O)[C@H](C)NC(=O)Nc1cccc(C(F)(F)F)c1	none
CN(C)CCNC(=O)/C(=C/c1ccc(-c2ccc(Cl)cc2)o1)NC(=O)c1ccccc1	L major viab 100
O=C(Nc1cccnc1)c1cn(-c2ccccc2)nc1-c1cccs1	none
Cc1ccc(C)c(N2CCN(CC3CC=CCC3)CC2)c1 (centres undefined)	L major viab 87
N#CCC(=O)N1CCN(C=O)CC1	none
COc1cc([N+](=O)[O-])c(C(=O)N2CCOCC2)c([N+](=O)[O-])c1	none
CCN(CC)S(=O)(=O)c1cccc(C(=O)N/N=C/c2ccccn2)c1	none
Cc1ccc(NC(=O)Nc2cccc([N+](=O)[O-])c2)cc1F	L major viab 53
O=C(Cc1ccccc1)NC1CCN(Cc2ccccc2)CC1	L major viab 81.8
COC(=O)c1ccccc1NC(=O)C1CCN(C(=O)c2ccc(OC)cc2)CC1	none
CN1CCC(N2CCN(c3cccc(C(F)(F)F)c3)CC2)CC1	L major viab 100.1
CCCCCCCCNC(=S)NCCN1CCCCC1	L major viab 97
c1ccc2c(c1)nc(N1CCOCC1)c1ccccc12	none
CC(C)(C)C(=O)CSc1nc(N)cc(=O)[nH]1	none
O=S(=O)([N-]c1nc2ccccc2nc1-[n+]1ccccc1)c1ccccc1	none
Cc1ccc(Nc2nc(N)c([N+](=O)[O-])c(NCc3ccco3)n2)cc1C	WT yeast gro inh 71.5, L major viab 70.3
CC(=O)c1ccc(N2CCN(C(=O)Nc3ccc(Cl)cc3)CC2)cc1	none
O=C(COC(=O)C1COc2ccccc2O1)NC(=O)Nc1ccc2c(c1)OCCO2 (centres undefined)	WT yeast gro inh 99
CS(=O)(=O)N1CCc2cc(S(=O)(=O)N3CCN(Cc4ccc5c(c4)OCO5)CC3)ccc21	L major viab 89
O=C(O)CCCCCN=Cc1c(O)c2ccccc2oc1=O	none
Cn1nc(C(F)(F)F)c2cc(C(=O)Nc3ccc(F)cc3F)sc21	none
Cc1ccc(SCc2[nH]nc3c2C(c2ccco2)C(C#N)=C(N)O3)cc1 (centres undefined)	L major viab 62
O=C(CN1CCCCC1)NC(=O)NCc1ccccc1	none
Cc1nn(-c2ccccc2)c2ncc(C(=O)c3cc(Cl)ccc3O)cc12	none
CCN1CCCC1Cn1cnc2c([nH]c3ccc(C)cc32)c1=O (centres undefined)	L major viab 52
O=C(O)c1ccc(NS(=O)(=O)c2cc(C(=O)O)ccc2Br)cc1	L major viab 99
Cn1c(SCCS(=O)(=O)c2ccc(Cl)cc2)nnc1-c1ccccc1	L major viab 100
CCN(CC)C(=O)c1sc(NC(=O)c2ccc(OC)c([N+](=O)[O-])c2)c(C#N)c1C	none
Cc1noc(C)c1S(=O)(=O)N1CCC(C(=O)N(C)Cc2ccccc2)CC1	none
Cc1nc2ccc(NC(=O)c3ccc(Cl)c(S(=O)(=O)N(C)c4ccccc4)c3)cc2s1	L major viab 100
COc1ccccc1NC(=S)N(Cc1cccnc1)Cc1ccco1	none
CCOC(=O)/C(C#N)=C/c1ccc(OCC(=O)Nc2ccc(C)c(C)c2)c(OC)c1	L major viab 52
CCOC(=O)c1ccc(NC(=O)N2CCN(CCc3ccccc3)CC2)cc1	L major viab 63.8
CC(C)(C)OC(=O)N1CCCC1C(=O)NC(Cc1ccccc1)C(=O)O (centres undefined)	none
O=C(Cc1ccccc1[N+](=O)[O-])NCCCN1CCOCC1	none
CC1CCN(c2ccccc2NC(=S)NC(=O)c2cccs2)CC1	none
O=C(NC1CCSC1=O)C1CCCCC1 (centres undefined)	none
CCOC(CNc1ncnc2c1cnn2C)OCC	none
N#Cc1c2ccc(O)cc2n2ccccc12	L major viab 100
CCO[C@H]1OC(C(N)=O)=C[C@@H](C2CCCCC2)[C@@H]1CCCO	none
COc1ccc(N(CCCN2C(=O)c3cccc4cccc(c34)C2=O)C(=O)c2cccnc2)cc1	L major viab 51
COC(=O)C1=C(C)N(c2ccc(F)cc2)/C(=C/c2ccc(O)cc2)C1=O	none
CCCC[n+]1ccn(C2=C([O-])c3ccccc3C(=O)/C2=N\S(=O)(=O)c2ccccc2)c1	none
O=C(CSc1n[nH]c(-c2cccs2)n1)N1CCCc2ccccc21	none
O=c1nc(Nc2ccccc2)sc2ccc([N+](=O)[O-])cc12	none
NNC(=O)/C(=C\c1ccc(Br)cc1)NC(=O)c1cccs1	none
Cc1ccsc1/C=N/NC(=O)c1cccs1	none

Source: PubChem BioAssay
